Data as given in ChEMBL document CHEMBL1127501, “TcO(PnA.O-1-(2-nitroimidazole)) [BMS-181321], a new technetium-containing nitroimidazole complex for imaging hypoxia: synthesis, characterization, and xanthine oxidase-catalyzed reduction” (J Med Chem, 1994).
Values belong to the compound of their own block, whether it stands above or below them.

What was measured:
xanthine oxidase [1] = test: Half life for the nitro group loss in xanthine oxidase enzyme assay in 0.2%DMF at 0.1 mM; assay type: ADME
Summary of the method: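 Anaerobic assay in argon-purged, septum-sealed cuvette: 100 µM nitro compound, 4 mM hypoxanthine, 0.2 units/mL bovine milk xanthine oxidase, 0.1 M phosphate/EDTA pH 7.4, 0.2% DMF final. Nitro absorbance at 326 nm read every 5 min and converted to concentration. Half-life taken from plots of log[% remaining] vs time.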

[2] = molecular target: Xanthine dehydrogenase/oxidase (Bos taurus, UniProt P80457); test: Reaction rate was evaluated for the compound with hypoxanthine as reducing substrate in 5% DMF expressed as nM/min/unit XOD
Sequence of Xanthine dehydrogenase/oxidase (P80457 whole entry): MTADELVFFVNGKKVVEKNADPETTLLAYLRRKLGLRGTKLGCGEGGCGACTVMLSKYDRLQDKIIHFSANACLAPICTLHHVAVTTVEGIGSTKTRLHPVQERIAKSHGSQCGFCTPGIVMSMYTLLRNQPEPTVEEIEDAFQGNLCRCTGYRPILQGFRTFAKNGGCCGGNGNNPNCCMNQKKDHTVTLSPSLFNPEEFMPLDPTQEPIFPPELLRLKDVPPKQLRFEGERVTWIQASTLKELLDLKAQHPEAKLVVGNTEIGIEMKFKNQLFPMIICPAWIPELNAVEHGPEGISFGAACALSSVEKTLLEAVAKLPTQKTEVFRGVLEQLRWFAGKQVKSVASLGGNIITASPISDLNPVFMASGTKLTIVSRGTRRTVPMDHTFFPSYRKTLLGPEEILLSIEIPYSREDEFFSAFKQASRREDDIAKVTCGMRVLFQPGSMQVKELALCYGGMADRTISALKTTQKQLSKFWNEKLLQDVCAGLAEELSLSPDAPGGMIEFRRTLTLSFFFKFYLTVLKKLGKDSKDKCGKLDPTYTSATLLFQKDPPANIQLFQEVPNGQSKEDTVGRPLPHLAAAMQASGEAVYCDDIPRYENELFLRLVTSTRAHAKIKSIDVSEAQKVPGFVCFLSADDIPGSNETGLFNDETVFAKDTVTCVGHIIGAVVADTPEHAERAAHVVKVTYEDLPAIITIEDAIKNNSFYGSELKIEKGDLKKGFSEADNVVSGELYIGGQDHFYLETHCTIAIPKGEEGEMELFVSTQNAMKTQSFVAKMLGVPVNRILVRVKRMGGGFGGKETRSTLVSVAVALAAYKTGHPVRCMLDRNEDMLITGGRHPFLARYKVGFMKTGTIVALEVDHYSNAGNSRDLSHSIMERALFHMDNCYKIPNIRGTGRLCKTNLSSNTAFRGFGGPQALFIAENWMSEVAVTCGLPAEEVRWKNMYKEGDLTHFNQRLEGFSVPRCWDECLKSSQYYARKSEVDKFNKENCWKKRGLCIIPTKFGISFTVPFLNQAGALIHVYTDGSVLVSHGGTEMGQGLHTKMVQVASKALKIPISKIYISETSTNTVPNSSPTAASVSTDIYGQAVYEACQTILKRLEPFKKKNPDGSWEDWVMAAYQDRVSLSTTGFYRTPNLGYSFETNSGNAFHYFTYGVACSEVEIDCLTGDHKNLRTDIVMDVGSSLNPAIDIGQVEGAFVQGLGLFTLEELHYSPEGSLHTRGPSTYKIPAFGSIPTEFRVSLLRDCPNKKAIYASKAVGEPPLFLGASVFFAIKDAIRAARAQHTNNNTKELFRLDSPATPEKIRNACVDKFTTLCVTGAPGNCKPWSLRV

xanthine oxidase [3] = test: (§1) Half life for the nitro group loss in xanthine oxidase enzyme assay in 5%DMF at 0.1 mM
[4] = Half life for the nitro group loss in xanthine oxidase enzyme assay in 5 %DMF at 0.1 mM; No rection seen; assay type: ADME; settings: 100 µM
[5] = Half life for the nitro group loss in xanthime oxidase enzyme assay in 5%DMF with no enzyme control at 0.1 mM; No reaction seen; assay type: ADME; settings: 100 µM
[6] = Half life for the nitro group loss in xanthime oxidase enzyme assay in 5%DMF with no hypoxanthine control at 0.1 mM; No reaction seen; assay type: ADME; settings: 100 µM
[7] = as §1; assay type: ADME; settings: 100 µM
Summary of the method: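 Nitro compound at 100 µM with 4 mM hypoxanthine and 0.2 units/mL cow milk xanthine oxidase, in 0.1 M phosphate/EDTA pH 7.4 containing 5% DMF. Solutions were argon-deoxygenated before the enzyme was injected by gas-tight syringe. Loss of the 326 nm nitroimidazole absorbance was followed by UV/vis, and the half-life derived from the time course.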

half-life at 100 µM (xanthine oxidase [1]): > 20 h
Compound: Cc1ncc([N+](=O)[O-])n1CCO [METRONIDAZOLE]

Rate [2]: 3.7 nM min-1 (unit XOD)-1
half-life at 100 µM (xanthine oxidase [3]): 1 h
Compound: COCC(O)Cn1ccnc1[N+](=O)[O-] (stereo not drawn) [MISONIDAZOLE]

T1/2 [4]: Not Active
Compound: TCO(PNAO)

T1/2 [5]: Not Active
T1/2 [6]: Not Active
T1/2 [7]: 2 h
Rate [2]: 1.5 nM min-1 (unit XOD)-1
Compound: TcO(PnA.O-1-(2-nitroimidazole))
